This is a sample that favours compounds with a hit; in the whole collection about 1.9% have one here.
Rev-erbA mod: modulators of human Rev-erb alpha DNA binding; P20393; Rev-erbα–FITC-DNA binding, fluorescence polarization, 90 min; activity, % at 10 µM; actives 0.79% (n = 370,000);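 active = activity above about 14%, limit read from the data; passing the limit was not always enough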;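 also: 0% = DMSO wells with 35 nM protein and 100% = DMSO wells with 750 nM protein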
PG9 binder: small molecules binding HIV-1 gp120 antibody PG9. TR-FRET gp120-PG9 antibody binding. inhibition, % at 6.7 µM. actives 0.43% (n = 360,000); in the data active = inhibition above about 8.5%
MT1-MMP act inh: inhibitors of human MT1-MMP activation; P50281; HT1080 RFP-PRO-GFP cells, GFP/RFP ratio fluorescence, overnight; percent of plate control window, DMSO zero; GFP/RFP ratio change, % at 20 µM; actives 0.061% (n = 360,000); AID 651647;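 active = GFP/RFP ratio change of at least 30% with cell ATP level not reduced by more than half and red fluorescence within 50% of control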
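Assay system: RFP-PRO-GFP reporter HT1080 cells; read-out basis: GFP/RFP fluorescence ratio; benchmarks: DMSO wells and RFP-L50D-GFP cells; doses: 20 µM single dose, 1% DMSO; schedule: overnight cell settling, then overnight compound exposure, 37 °C, 5% CO2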
SKN-1 inh: inhibitors of C. elegans SKN-1. C. elegans VP596 Pgst-4::GFP/RFP ratio, acrylamide-induced, 24 h. inhibition, % at 21.8 µM. actives 0.49% (n = 360,000). AID 624304;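 active = interference check ratio from 0.5 to 1.5 plus GFP to RFP signal ratio inhibition reaching or exceeding a fixed threshold, cut at about 30% in these data, passing the limit was not always enough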
NR2E3 ag-1: human photoreceptor-specific nuclear receptor agonism; Q9Y5X4; inhibition of corepressor binding, % at 3.98 µM; actives 0.35% (n = 360,000); AID 602229; CHO-S Gal4-NCOR/VP16-NR2E3 two-hybrid, luciferase;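 active = inhibition above the mean of all tested compounds plus 3 SD, cut at about 70% in these data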;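 also: 0% = DMSO with NR2E3 transfected cells and 100% = cells lacking NR2E3 construct; higher means lower luciferase signal from less NR2E3 corepressor binding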
Target sequence (Q9Y5X4 whole entry, looked up, the tested form may be a part): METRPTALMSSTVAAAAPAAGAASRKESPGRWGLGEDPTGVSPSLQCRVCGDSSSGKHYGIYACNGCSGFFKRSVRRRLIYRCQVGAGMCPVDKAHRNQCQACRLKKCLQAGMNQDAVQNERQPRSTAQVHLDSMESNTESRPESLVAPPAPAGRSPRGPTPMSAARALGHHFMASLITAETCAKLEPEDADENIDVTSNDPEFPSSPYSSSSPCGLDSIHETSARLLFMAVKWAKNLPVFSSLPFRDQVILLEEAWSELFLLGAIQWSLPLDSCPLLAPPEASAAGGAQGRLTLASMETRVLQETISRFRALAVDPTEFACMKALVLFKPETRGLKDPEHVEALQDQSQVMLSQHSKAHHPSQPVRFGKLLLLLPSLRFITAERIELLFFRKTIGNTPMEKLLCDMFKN
NR2E3 ag-2: activates human photoreceptor nuclear receptor NR2E3; Q9Y5X4; GST-NR2E3/biotin-RetCOR TR-FRET, 1536-well; inhibition of corepressor binding, % at 4.78 µM; actives 0.12% (n = 320,000);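 active = percent inhibition above the cutoff of mean plus 3 SD of all tested compounds, set per screening campaign, cut at about 20% in these data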;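 also: 0% = DMSO wells and 100% = biotin wells as full block of FRET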
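Material: NR2E3–RetCOR corepressor complex / Incubation: Compound–protein incubation for 5 h at 4 °C / Dosing: compound at 4.8 µM, single dose / Detection: time-resolved FRET / Benchmarks: high control biotin, low control 0.6% DMSO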
NR2E3 ag confirm: NR2E3 agonism confirmed in two-hybrid assay | shares compounds with NR2E3 ag-1 | CHO-S mammalian two-hybrid NR2E3-NCOR, luciferase luminescence | inhibition, % at 3.98 µM | actives 51% (n = 2,300) | AID 624378;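 active = average inhibition above a cutoff equal to the mean inhibition of all tested compounds plus one SD, cut at about 70% in these data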;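 also: 0% = DMSO in NR2E3 cells and 100% = DMSO in cells lacking NR2E3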
GAL4-VP16 luc: reduces GAL4-VP16 reporter signal in NR2E3 counterscreen; shares compounds with NR2E3 ag-1; CHO-S GAL4-VP16 luciferase reporter, luminescence; inhibition, % at 3.98 µM; actives 29% (n = 2,300);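 active = mean inhibition above a cutoff equal to the average over all tested compounds plus one standard deviation, cut at about 70% in these data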;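 also: luciferase from a UAS reporter driven by GAL4-VP16 transactivation; 0% = DMSO with VP16-transfected cells and 100% = DMSO with cells lacking VP16; higher means less reporter light so more repression of VP16 activity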
Numbers without * were called inactive; nt = not tested or not shown.

SMILES	Rev-erbA mod	PG9 binder	MT1-MMP act inh	SKN-1 inh	NR2E3 ag-1	NR2E3 ag-2	NR2E3 ag confirm	GAL4-VP16 luc
Cc1cc(N2CCN(c3nc4ccccc4s3)CC2)n2ncnc2n1	4	0	6	0	73*	1	94*	76*
CC(=O)O[C@]1(C(C)=O)CCC2C3C=C(Cl)C4=CC(=O)[C@@H]5C[C@@H]5[C@]4(C)C3CC[C@@]21C (stereo not given in full)	-8	nt	nt	nt	nt	nt	nt	nt
COC(=O)[C@]12C[C@H](CC(=O)NCc3ccc(OC)c(OC)c3)C(=O)N(Cc3ccccc3)C1=C[C@H](COCc1ccccc1)O[C@@H]2C	1	nt	nt	nt	nt	nt	nt	nt
O=C(CSc1nnc(-c2ccc3c(c2)OCO3)n1-c1ccccc1)c1ccc(Cl)cc1	4	-2	0	-3	-12	3	nt	nt
c1ccc(CCNc2ccnc3cc4ccccc4cc23)cc1	6	-13	8	3	93*	nt	97*	82*
CCNC(=O)Nc1cc(S(=O)(=O)Nc2ccc(OC)cc2)ccc1N1CCOCC1	nt	nt	4	5	85*	0	84*	76*
O=C(Cc1ccc(-c2ccccc2)cc1)Nc1ccccn1	6	2	-1	18	72*	3	69	-13
c1ccc(CNc2nc(NCc3ccccc3)c3sccc3n2)cc1	0	0	-1	-6	63	nt	74*	61
CCc1cc2c(=O)nc3n(c2s1)Cc1ccccc1/C3=C(/O)c1ccc(F)cc1	-1	1	-23	14	69	0	-19	-4
COC(=O)c1cc(S(=O)(=O)N2CCC(c3ccccc3)C2)c[nH]1 (stereo not given)	2	-1	3	-16	33	3	nt	nt
O=c1c2cc(Br)ccc2[nH]c(=S)n1Cc1ccccn1	1	-4	nt	-16	8	2	nt	nt
Cc1cc2c(NCCc3ccccc3)ncnc2s1	2	0	12	-11	56	-1	90*	73*
COc1ccc(C2CC(=O)C(c3cc(OC)c(OC)c(OC)c3)=CN2Cc2ccccc2)cc1 (stereo not given)	-3	3	nt	nt	nt	nt	nt	nt
CN=c1scc(-c2ccccc2F)n1/N=C/c1ccc(O)c(O)c1O	-7	1	-14	0	-98	nt	nt	nt
CCN(CC)C(=O)CSc1nnc(COc2ccc(OC)cc2)n1N	0	0	0	-10	-13	3	nt	nt
Cn1c(N)c(C(=O)CSc2nnc(C3CC3)n2-c2ccccc2)c(=O)[nH]c1=O	-12	-1	-2	27	-16	nt	nt	nt
CCCn1cnnc1CNC(=O)[C@@H](Cc1ccccc1)NC(=O)[C@H]1O[C@@H](n2ccc(=O)[nH]c2=O)[C@H](O)[C@@H]1O	2	1	nt	nt	nt	nt	nt	nt
CCc1nc2c(OCc3ccccc3C(=O)OC)cccn2c1N(C)C(=O)CC(C)C	-7	3	3	15	-4	nt	nt	nt
C(=Cc1cnc2ccccc2n1)c1ccc2c(c1)OCO2	-4	-18	-1	-9	52	nt	37	-3
CC(CNC(=O)[C@@H](Cc1ccccc1)NC(=O)[C@H]1O[C@@H](n2ccc(=O)[nH]c2=O)[C@H](O)[C@@H]1O)c1ccccc1 (stereo not given in full)	0	-1	nt	nt	nt	nt	nt	nt
CC(=O)CC1c2cc(F)ccc2C=C(c2ccsc2)N1c1ccc(-c2ccc(C(N)=O)cc2)cc1 (stereo not given)	5	1	-4	10	-11	nt	nt	nt
Cc1nc2ncnn2c(N2CCN(c3cccc(C(F)(F)F)c3)CC2)c1C	-1	-3	-8	7	71*	-4	72*	47
Cc1ccc(S(=O)(=O)N2CCN(c3ncnc4sccc34)CC2)cc1C	-4	0	-8	6	105*	nt	91*	79*
C=CCNC(=S)N/N=C(\C)c1ccccn1	1	-2	15	-17	84*	-1	6	12
Cc1c(C(C)C)c(=O)n(-c2ccc(S(=O)(=O)NCc3ccccc3)cc2)n1C	0	-4	6	7	81*	1	94*	81*
SMILES	Rev-erbA mod	PG9 binder	MT1-MMP act inh	SKN-1 inh	NR2E3 ag-1	NR2E3 ag-2	NR2E3 ag confirm	GAL4-VP16 luc
O=C(NC(=S)N(CCc1ccccc1)CCc1ccccc1)c1ccco1	-3	-3	3	-2	67	-2	-20	19
OCc1nc2ccccc2n1Cc1ccc(Cl)cc1	-2	-3	4	-4	21	7	nt	nt
COc1ccccc1NC(=O)Cc1nn(C)c(=O)c2ccccc12	nt	nt	3	-1	74*	1	73*	69
C[C@H](CO)N1C[C@H](C)[C@@H](CN(C)C(=O)Nc2ccc(N3CCN(C)CC3)cc2)OCc2cn(nn2)CCCC1=O	0	0	nt	nt	nt	nt	nt	nt
Clc1nc(Oc2ccccc2)nc(-c2cn(-c3ccccc3)c3ccccc23)n1	-11	-3	1	10	-11	-3	nt	nt
CCN1CCN(C(=O)c2cc(COc3ccc4ncccc4c3)on2)CC1	-4	-1	-5	1	36	1	nt	nt
Cc1nc(CN(C)C(=O)c2cc(COc3ccc4ncccc4c3)on2)cs1	1	0	-9	5	64	0	87*	78*
CCN(CC)C(=O)c1cccc(-c2csc(C(C)(O)c3ccc(F)c(F)c3)n2)c1 (stereo not given)	nt	nt	10	-1	51	nt	42	39
O=S(c1cc(Cl)cc(Cl)c1O)c1cc(Cl)cc(Cl)c1O	-1	0	6	-7	84*	nt	99*	78*
Cc1ccc(C(=O)Nc2sc(C)c(-c3ccccc3)c2C(N)=O)cc1[N+](=O)[O-]	6	-2	3	1	54	1	56	16
O=C1NC(=O)C(=Cc2ccc(Cl)cc2Cl)S1	2	-3	-1	-16	62	nt	91*	-4
Cc1ccc2c(c1)nnn2C1CCN(S(=O)(=O)c2ccc(C(=O)N3C(C)CCCC3C)cc2)CC1 (stereo not given)	-1	-3	4	-14	71*	-1	89*	71*
CC(=O)c1cccc(NC(=O)N2CCCCCC2)c1	0	-1	-6	-12	-16	0	nt	nt
C(#CC1CCCCC1)c1ccc2c(c1)COc1c3ccccc3nn1-2	5	-1	1	0	-20	4	nt	nt
Cc1nc2ccccc2n1Cc1ccc(Cl)cc1	-3	0	9	14	92*	4	94*	83*
CC(C)NC(=O)N(C)C[C@@H]1OCc2cn(nn2)CCCC(=O)N([C@@H](C)CO)C[C@H]1C	6	-3	nt	nt	nt	nt	nt	nt
Clc1ccc(CSc2nnc(Cn3cnc4ccccc43)o2)cc1	0	1	0	-28	60	0	80*	69
CCc1ccc([C@@H]2CC=C(C(=O)O)[C@H](c3ccc(C(C)(C)C)cc3)N2S(=O)(=O)c2ccc(C)cc2)cc1	-17	-2	-6	-3	93*	nt	96*	62
